High-throughput results as filed in PubChem BioAssay.
Only some compounds are listed: those with a hit (about 1.9% of all), similar ones and a draw of the others.
Hsp70 act: Hsp70 transcriptional activation, primary screen. HeLa Hsp70 promoter luciferase reporter, luminescence; scaled: vehicle 0, proteasome-inhibitor control 100%. AID 1203. 200,000 tested, 0.04% active. activation, % at 10 µM;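 active = activation above the mean across all tested compounds plus 3 SD, cutoff set per campaign, cut at about 5.5% in these data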;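 note: 100% = MG132 at 30 µM as the positive control and 0% = DMSO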
ABHD5-PLIN5 inh: ABHD5-PLIN5 protein interaction inhibition; Q00G26+Q8WTS1; Split G. princeps luciferase complementation, luminescence, 4 h; inhibition, % at 4 µM; 360,000 tested, 0.78% active; AID 602281;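 active = inhibition above the mean inhibition across every tested compound plus 3 SD, cut at about 22% in these data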;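 note: 0% = DMSO only wells and the 100% control is not disclosed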
FXN GAA850 act: increases GAA850 frataxin promoter reporter activity. HEK293 lucGAA850 FXN promoter luciferase reporter, 24 h; percent of 10 µM SAHA response. activation, % at 6 µM. 360,000 tested, 0.56% active;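 active = activation above the average of all compounds screened plus 3 SD, cutoff fixed separately per campaign, cut at about 7.5% in these data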;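 note: 0% = DMSO wells and 100% = 10 µM SAHA wells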
H9c2 TAG inh: inhibitors of triacylglycerol accumulation. 230,000 tested, 0.66% active. inhibition, % at 12.5 µM. AID 651582. H9c2 cells, Nile Red lipid (TAG) fluorescence; cells loaded with 200 µM oleic acid;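 active = pattern-corrected inhibition of lipid staining of at least 50% with the nuclear-stain viability signal not falling by more than 50%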;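 note: 0% = DMSO wells and 100% = triacsin C control wells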
HIF activator: HIF pathway transcriptional activation | U2OS HRE-luciferase reporter, luminescence; normalized: DMSO 0%, desferrioxamine 100% | activation, % at 7.5 µM (by protocol) | 300,000 tested, 0.32% active;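 active = mean activation of at least 10% of the iron chelator positive control signal, with at least half of replicates also reaching 10%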
Rad51 HR inh: blocks human Rad51 in homologous recombination | hRad51 DNA strand exchange, fluorescence dequenching | inhibition, % at 10 µM | AID 1385 | Q06609 | 200,000 tested, 0.085% active;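 active = inhibition above 40% at the single screening dose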;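 note: 0% = DMSO control wells and 100% = blanks with heterologous ssDNA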
Target sequence (Q06609 whole entry, looked up): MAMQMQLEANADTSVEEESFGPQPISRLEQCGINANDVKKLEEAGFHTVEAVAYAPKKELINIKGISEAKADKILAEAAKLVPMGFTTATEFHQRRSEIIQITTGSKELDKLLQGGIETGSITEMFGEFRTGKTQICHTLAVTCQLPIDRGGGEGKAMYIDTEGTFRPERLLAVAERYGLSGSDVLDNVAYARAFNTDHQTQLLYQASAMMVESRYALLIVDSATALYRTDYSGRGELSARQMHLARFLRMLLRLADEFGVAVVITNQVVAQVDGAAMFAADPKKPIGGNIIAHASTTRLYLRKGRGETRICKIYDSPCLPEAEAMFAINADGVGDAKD
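System: hRad51 filaments on single-stranded DNA; reagent: Fluorescein- and BHQ1-tagged 47-mer duplex; compound dosing: one concentration, 10 µM final; timing: filaments 15 min 37 °C, then compound 30 min; measured by: fluorescein emission 520 nm, excitation 485 nm; benchmarks: per-plate controls and blanks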
ABHD5-PLIN5 conf: ABHD5-PLIN5 interaction inhibition, confirmed. shares compounds with ABHD5-PLIN5 inh. AID 651612. 2,200 tested, 67% active. inhibition, % at 4 µM. biochemical ABHD5-PLIN5 interaction, luminescence; in the data active = inhibition above about 23%;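 note: 0% = DMSO vehicle wells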
HNF4 split-luc: HNF4 split-luciferase signal hit, counter-screen | shares compounds with ABHD5-PLIN5 inh | HNF4 dimerization, luminescence, biochemical | inhibition, % at 4 µM | 2,200 tested, 77% active | AID 651674;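 active = mean inhibition across replicate wells exceeding the computed hit threshold, cut at about 13% in these data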;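 note: light from luciferase halves that rejoin when HNF4 fusion proteins dimerize; 0% = DMSO only wells and the 100% control is not given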
* marks the source's active call; other numbers are inactive results; x = no result given.

SMILES	Hsp70 act	ABHD5-PLIN5 inh	FXN GAA850 act	H9c2 TAG inh	HIF activator	Rad51 HR inh	ABHD5-PLIN5 conf	HNF4 split-luc
COc1ccc(C=CC(=O)c2ccc(OC)c(OC)c2O)cc1OC	x	46*	0	11	x	x	55*	44*
CC1=NNC(=O)/C1=C\c1cn(-c2ccccc2)nc1-c1ccc(Cl)cc1	0	32*	1	x	-4	-11	56*	91*
Cc1cc(C(C)(C)C)ccc1OCC(=O)N/N=C\c1c(C)n(C)n(-c2ccccc2)c1=O	x	-7	0	x	0	x	x	x
Cc1ccc(NCC(=O)Nc2ccc(F)c(Cl)c2)cc1S(=O)(=O)N1CCOCC1	x	-4	-2	1	x	x	x	x
CN(C(=O)c1ccc(S(=O)(=O)N2CCCCC2)cc1)C1CCS(=O)(=O)C1 (stereo unspecified)	x	-5	-1	-10	-11	x	x	x
O=C(/C=C/c1ccc(Br)cc1)c1ccc(NC(=O)c2ccco2)cc1	0	29*	1	x	0	x	61*	46*
CCCC1(c2ccccc2)NC(=O)N(CC(=O)Nc2cc(C)ccc2OC)C1=O (stereo unspecified)	x	-3	1	x	0	x	x	x
COC(=O)c1cc(C)nc2c1C(=O)C(=O)C=C2N1CCOCC1	x	39*	-13	x	-2	x	73*	53*
CCOc1cccc(-c2c(C(=O)N/N=C/c3ccsc3)nnn2-c2nonc2N)c1	x	-7	0	x	0	x	x	x
Cc1ccc(S(=O)(=O)Nc2ccc(C(=O)OCC(=O)N(CCC#N)c3ccccc3)cc2)cc1C	0	-8	-1	x	0	-3	x	x
CC(C)(C)NC(=O)C(c1ccccc1F)n1c(=O)c(-c2ccco2)nc2ccccc21 (stereo unspecified)	x	54*	x	x	x	x	91*	36*
COc1cc(/C=C2\CC/C(=C\c3cc(OC)c(OC)c(OC)c3)C2=O)cc(OC)c1OC	0	3	4	-14	0	-18	x	x
CC1CCCCN1Cc1c(O)ccc2c(=O)c(-c3nc4ccccc4s3)c(N)oc12 (stereo unspecified)	0	29*	-1	x	0	11	7	8
COC(=O)c1ccc2nc(C3CCCCC3)c(Cc3ccccc3C(F)(F)F)n2c1	x	-2	x	x	x	x	x	x
CN(C)c1ccc(-c2[nH][nH]c(=O)c2NC(=O)c2ccc3ccccc3n2)cc1	x	54*	x	x	x	x	-52	48*
O=C1OC(NC(=O)c2ccccc2)C(n2cc(CO)nn2)=C1Cl (stereo unspecified)	0	64*	-3	-13	-1	0	90*	103*
c1ccc(COc2ncnc3c2ncn3CCCNCC2CCCO2)cc1 (stereo unspecified)	x	6	2	16	x	x	x	x
CCCCCCCCN1C(=O)[C@H](CC(=O)NCc2ccc(C)o2)C[C@@]2(C(=O)OC)CCCCC=C12	x	36*	x	x	x	x	23*	7
N#Cc1c2ccc([N+](=O)[O-])cc2[n+]([O-])n1-c1ccccc1	x	3	-6	80	x	x	x	x
COc1cccc(NC(=O)CCc2nnc3ccc(NCc4ccco4)nn23)c1	x	29*	2	x	0	x	8	9
Cc1cccc(OCCNc2cc(N3CCN(CCO)CC3)ccc2[N+](=O)[O-])c1	0	27*	2	x	0	6	16	9
Brc1ccc2nc(-c3ccco3)c(Cc3ccccc3)n2c1	x	59*	x	x	x	x	63*	95*
COc1ccc(/C=C2\SC(=S)N(CCC(=O)NC3C=CS(=O)(=O)C3)C2=O)cc1 (stereo unspecified)	x	-1	-2	x	-2	x	x	x
Cc1ccc(NC2=C/C(=N\S(=O)(=O)c3cccs3)c3ccccc3C2=O)c(C)c1	0	-2	-14	154	-32	8	x	x
O=[N+]([O-])c1ccc(N2CCN(S(=O)(=O)c3ccccc3)CC2)cc1NCCN1CCOCC1	0	23*	2	15	0	1	2	9
SMILES	Hsp70 act	ABHD5-PLIN5 inh	FXN GAA850 act	H9c2 TAG inh	HIF activator	Rad51 HR inh	ABHD5-PLIN5 conf	HNF4 split-luc
Cc1cccc(C)c1NC(=O)C(c1ccncc1)n1c(=O)c(-c2ccco2)nc2ccccc21 (stereo unspecified)	x	56*	x	x	x	x	23*	12
CCOC(=O)CC(NC(=O)c1ccc(C)cc1)c1ccc(C)cc1 (stereo unspecified)	-1	5	3	-5	0	-4	x	x
CCCCOC(=O)c1ccc(NC(=O)C(=O)NCCN(CC)CC)cc1	x	3	3	8	0	x	x	x
O=C(C=Cc1ccco1)c1ccco1	x	16	2	18	x	x	x	x
CCOC(=O)CN(C(=O)COc1nc(-c2ccccc2)cc(C)c1C#N)c1ccccc1	x	0	0	-24	0	-23	x	x
CCOC(=O)C1CCCN(C(=O)COC(=O)c2cccs2)C1 (stereo unspecified)	x	9	3	-5	x	x	x	x
CCCNC(=O)c1nnsc1S(=O)c1ccc(Cl)cc1 (stereo unspecified)	0	75*	-14	x	-1	4	96*	108*
O=C(O)C(C(=O)/C=C/c1ccco1)=C1SCCS1	0	45*	4	-5	1	-2	21	31*
COC1=C(OC)C(=O)C(Sc2ccc3ccccc3c2)=CC1=O	x	81*	3	16	x	x	72*	104*
Cc1cc(O)c(C(C)C)cc1NC(=S)Nc1cc(C(C)C)c(O)cc1C	x	-13	-4	2	x	x	x	x
CC(NC(=O)C1CCCN1S(=O)(=O)c1cccc2nsnc12)c1ccccc1 (stereo unspecified)	x	2	1	x	0	x	x	x
Cc1cc(C)nc(NS(=O)(=O)c2ccc(NCN3C(=O)c4ccccc4C3=O)cc2)n1	x	27*	0	8	x	x	6	6
CCN(CC)CCC#CC1(O)c2ccccc2-c2ccccc21	x	-1	1	-1	0	x	x	x
COc1ccc(CN2C(=O)c3ccccc3C2c2nnnn2-c2ccc3c(c2)OCCO3)cc1 (stereo unspecified)	x	3	x	x	x	x	x	x
CCOc1cc(N2CCOCC2)c(OCC)cc1NC(=O)[C@H](C)N1C(=O)C2CC=CCC2C1=O (stereo partly specified)	0	-9	0	0	0	-5	x	x
ClC(Cl)(c1nnnn1-c1ccccc1)c1nnnn1-c1ccccc1	0	87*	1	x	x	2	74*	103*
COc1ccc(-n2nc3c(c2NC(=O)CCl)CSC3)cc1	x	-3	-7	x	0	x	x	x
O=C(NCc1cccnc1)/C(=C\c1ccc(-c2cccc(Cl)c2)o1)S(=O)(=O)c1ccccc1	1	82*	-14	x	-6	x	97*	88*
